Shown are actives, neighbours in structure and some others; about 4.6% of the full set was active somewhere.
OX1R antag-1: blocks the human orexin 1 receptor; actives 0.43% (n = 330,000); AID 434989; inhibition, % at 5 µM; CHO/OX1R cells, Fluo-8 calcium fluorescence, orexin A; O43613;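 active means inhibition above its plate's threshold, mean inhibition of all tested compounds on the plate plus 3 SD, cut at about 37% in these data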;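 further: 0% = orexin A challenge wells and 100% = SB-334867-A antagonist wells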
Target sequence (O43613 whole entry, looked up): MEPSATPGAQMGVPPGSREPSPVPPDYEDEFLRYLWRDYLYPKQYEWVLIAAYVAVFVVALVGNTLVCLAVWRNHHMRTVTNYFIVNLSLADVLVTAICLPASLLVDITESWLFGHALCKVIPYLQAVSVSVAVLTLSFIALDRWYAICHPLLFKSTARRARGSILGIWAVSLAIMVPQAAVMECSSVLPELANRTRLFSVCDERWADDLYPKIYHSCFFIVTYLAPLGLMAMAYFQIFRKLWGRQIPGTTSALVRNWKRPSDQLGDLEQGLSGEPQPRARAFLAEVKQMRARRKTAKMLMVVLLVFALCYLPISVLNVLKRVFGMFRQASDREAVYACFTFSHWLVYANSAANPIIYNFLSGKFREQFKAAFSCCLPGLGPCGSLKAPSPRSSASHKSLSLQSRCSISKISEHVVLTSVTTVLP
GPR7 antag: blocks human GPR7 receptor signaling. P48145. GPR7-expressing cells, fluorescence antagonist assay. inhibition, % at 4.4 µM. actives 1.1% (n = 290,000); in the data active means inhibition above about 16%, passing the limit was not always enough;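 further: cells stimulated with the agonist NPW; 0% = agonist with vehicle and 100% = vehicle without agonist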
TAAR1 agonist: agonists of human TAAR1 | CHO RD-HGA16 TAAR1, Fluo-8 calcium fluorescence; vehicle wells 0%, saturating PEA agonist 100% | AID 624467 | activation, % at 3 µM | Q96RJ0 | actives 0.99% (n = 360,000);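 active means activation above the mean activation of all test compounds in the run plus 3 SD, cut at about 38% in these data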
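System: CHO RD-HGA16 cells carrying human TAAR1 plus Gα16; Incubation: 17-24 h seeding, 75 min 37 °C dye, 30 min RT; Measured by: Fluo-8 fluorescence, 5 s baseline then 140 s kinetic read; Control set: DMSO and PEA EC100; Replication: single well for each compound.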
OX1R antag-2: antagonists of human orexin 1 receptor (OX1R). inhibition, % at 6.6 µM. O43613. OX1R-expressing cells, FRET antagonist read-out. AID 485270. actives 1.8% (n = 330,000); in the data active means inhibition mostly above about 38%, no sharp cut-off; inactive means mostly below about 40%;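 further: 0% = agonist challenge alone and 100% = reference antagonist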
CHO parental Ca: counter-screen: ATP calcium response change in parental CHO cells | actives 0.63% (n = 330,000) | parental CHO-K1, ATP-induced calcium, Fluo-8 fluorescence | inhibition, % at 5.6 µM | AID 463079;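 active means inhibition above that plate's mean sample inhibition plus 3 SD, cut at about 26% in these data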;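 further: 0% = ATP-challenged DMSO wells and 100% = DMSO wells without ATP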
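Assay system: parental CHO cells; Read-out basis: percent inhibition of ATP-evoked calcium rise, normalized to controls; Benchmarks: ATP and no-ATP DMSO wells; Compound dosing: single nominal dose of 5.6 µM per compound; Signal: Fluo-8 calcium dye fluorescence; Also added: ATP as calcium-mobilizing challenge; Repeats: singlicate.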
TAAR1 antagonist: human TAAR1 antagonism. Q96RJ0. CHO RD-HGA16 TAAR1, Fluo-8 calcium fluorescence, antagonist. inhibition, % at 3 µM. actives 1.5% (n = 360,000);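 active means inhibition above a per-plate cutoff, the mean inhibition of test compounds on that plate plus 3 SD, cut at about 49% in these data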;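 further: 0% = DMSO plus EC80 beta-PEA response and 100% = DMSO alone without agonist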
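Test system: CHO RD-HGA16 cells bearing hTAAR1 | Reagent: β-PEA, EC80 | Compound dosing: 3 µM, single point | Schedule: Dye loading 75 min at 37 °C, then 30 min room temperature | Signal: Calcium fluorescence with Fluo-8 | Evaluation: Percent inhibition of PEA-evoked calcium signal, max/basal emission ratio | Control set: DMSO-only wells and EC80 β-PEA-stimulated wells | Repeats: Singlicate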
The depositor's hits bear a star; / = no result shown.

SMILES	OX1R antag-1	GPR7 antag	TAAR1 agonist	OX1R antag-2	CHO parental Ca	TAAR1 antagonist
O=C(Nc1nc2c(s1)CCCC2=O)c1cnccn1	-11	-13	4	49*	2	11
Cc1cc(C)c2sc(N(CCCN(C)C)C(=O)c3ccc(S(=O)(=O)N(C)C4CCCCC4)cc3)nc2c1	-26	/	41*	20	-6	19
COc1cc(/C=C2\SC(=N)N(c3ccc4c(c3)OCO4)C2=O)cc(OC)c1O	-9	-7	9	51*	-1	18
O=C1OCC/C1=C\NCCCCCCCCN/C=C1\CCOC1=O	/	/	5	/	/	-17
C#CCN1CC(COCCCC)Oc2cccc(F)c2S1(=O)=O (centres undefined)	/	/	-2	/	/	2
COC(=O)Nc1nn(-c2ccc(Cl)cc2)c(=O)c(C#N)c1C	-3	-8	4	59*	3	-10
CCCCc1c(-c2ccccc2OC)ncn1Cc1ccc(F)cc1F	/	/	0	/	/	-18
Nc1ccn(C2C=CC(CO)O2)c(=O)n1 (centres undefined)	/	/	1	/	/	-16
CCN(CC)c1cc(NCCO)c([N+](=O)[O-])c2nonc12	-25	4	3	53*	-13	-21
CCCCCC[n+]1ccccc1/C=C/c1ccc(N(C)C)cc1	/	/	30	/	/	70*
Cc1ccc(NC(=O)CN2C(=O)NC3(CCCc4ccccc43)C2=O)c([N+](=O)[O-])c1 (centres undefined)	-6	9	6	54*	-1	-13
O=C(OCc1ccccc1)N1CCC2CC1c1ccc(N3CCN(Cc4ccccc4)CC3)cc12 (centres undefined)	/	/	1	/	/	-26
COc1ccccc1C(=O)N/C(=C/c1ccc(Br)cc1)C(=O)N1CCOCC1	/	/	1	/	/	-6
CCOCCn1ccc2c(OCC(=O)Nc3ccccc3OC)cccc2c1=O	-23	/	10	14	-1	58*
O=C(CCN=C1NS(=O)(=O)c2ccccc21)OCc1nnc(-c2ccc([N+](=O)[O-])cc2)o1	12	/	0	63*	-9	-10
CC(=O)c1ccc(N2CCN(C(=S)Nc3ccccc3)CC2)cc1	-15	8	18	12	0	-2
COc1ccc2c(c1)CCc1c(C(=O)Nc3ccc(OC)c(OC)c3)noc1-2	-15	-5	10	3	-6	51*
COCCCNC(=O)C[C@H]1C[C@@]2(C(=O)OC)C(=C[C@H](COCc3ccccc3)O[C@@H]2C)N(CCC2=CCCCC2)C1=O	/	/	-2	/	/	-39
O=C(COC(=O)c1ccccc1)Nc1ncc([N+](=O)[O-])s1	21	/	5	37*	-1	9
CN(CCOc1ccc(-c2ccn(S(=O)(=O)c3ccc(Cl)cc3)n2)cc1)c1ccccn1	-5	19*	10	39	-7	5
Cc1nc2c(OCC(=O)c3ccc(F)cc3)cccn2c1N(C)Cc1cccs1	/	/	2	/	/	-11
COC(=O)c1ccccc1NC(=O)CCCn1nc([N+](=O)[O-])c(Br)c1C	4	-2	-1	75*	-17	-5
CC(C)c1nnc(NC(=O)C2c3ccccc3Oc3ccccc32)s1	-12	4	42*	2	-9	-2
COc1ccc(CCNC(=O)c2cccc(C(=O)NCCc3ccc(OC)cc3)n2)cc1	-24	/	7	9	-26	54*
COC(=O)C1=C(C)N(Cc2ccc(F)cc2)C(=S)NC1c1ccc(Cl)cc1 (centres undefined)	/	/	-1	/	/	17
SMILES	OX1R antag-1	GPR7 antag	TAAR1 agonist	OX1R antag-2	CHO parental Ca	TAAR1 antagonist
Cc1cc2c(Nc3ccccc3)ncnc2s1	-9	0	-3	23	-15	-3
CCOC(=O)N[C@@H](CC(C)C)C(=O)N1CCC[C@H]1C(=O)NCc1ccccc1	/	/	0	/	/	-2
Cc1ccc(-c2nc3c(c(SCC(=O)N4CCOCC4)n2)Cc2c(CO)cnc(C)c2O3)cc1	-22	-10	6	38*	-25	-9
COc1ccccc1CN1Cc2ccccc2Oc2ccccc2S1(=O)=O	/	/	3	/	/	14
C/C=C/c1ccc(OCC(=O)Nc2cc(Cl)ccc2-n2cncn2)c(OC)c1	-40	/	1	10	-14	-17
CC(Sc1nc(N)cc(N)n1)C(=O)NCCC1=CCCCC1 (centres undefined)	-7	/	38*	-1	-8	15
O=C(CSc1ccc(F)cc1)N1CCC(c2nc3ccccc3s2)CC1	18	5	14	15	2	52*
N#CC1=C(SCC(=O)NC2CC2)NC(=O)C(C#N)C12CCCCC2 (centres undefined)	-12	-4	12	4	5	13
COC(=O)C1CCN(C(=O)COC(=O)CSc2ccc(C(N)=O)cc2[N+](=O)[O-])CC1	-7	/	1	37*	-1	-12
Fc1cccc2sc(Nc3nnc(-c4ccco4)o3)nc12	29	1	4	44	41*	3
C=CCNC(=S)NNC(=O)C(CCC(C)C)CC(C)O (centres undefined)	-13	-8	4	25	-4	-17
N#CCN1C(=S)N=C(Nc2cccc(Cl)c2)C12CCCCC2	-11	-18	12	43	47*	-6
O=C(Nc1cccnc1)C1CCCN1S(=O)(=O)c1ccc(Cl)c(Cl)c1 (centres undefined)	1	-3	11	63*	-15	-18
CCCNC(=O)C1(C)CCN1C(=O)c1ccccc1CCc1ccccc1 (centres undefined)	/	/	1	/	/	-14
N#Cc1ccc(/C=C/C(=O)c2cccnc2)cc1	-11	0	5	13	-1	-9
COCCN1Cc2cc(C(=O)OC)c3c(c2C1=O)c1cc(OC)ccc1n3S(=O)(=O)c1ccc(C)cc1	/	/	2	/	/	-33
CCc1ccc2[nH]c3nc(N/N=C/c4ccc(O)cc4O)nnc3c2c1	-2	-18	3	74*	-13	17
CCOc1ccc(NC(=O)CN(C)C(=O)c2cc(C)nc3ccccc23)cc1OCC	-23	/	2	1	-9	10
C=C(C(=O)c1ccccc1)C(c1ccccc1)C(C)C(=O)c1ccccc1 (centres undefined)	-22	-16	1	16	41*	0
C[C@H](c1ccccc1)N1C[C@@H](COCc2ccccc2)Oc2cccc(N3CCCCC3)c2S1(=O)=O	/	/	5	/	/	0

Bioassay records as filed in PubChem BioAssay.
